In brackets after ≈: the same amount, converted by molar mass.
What was measured:
[1] = target: T1, Dual specificity tyrosine-phosphorylation-regulated kinase 1A (Homo sapiens, UniProt Q13627); experiment: Displacement of Kinase tracer 236 from biotinylated DYRK1A (unknown origin) expressed in Escherichia coli BL21 (DE3) incubated for 1.5 hrs by TR-FRET assay
[2] = Thermodynamic solubility of the compound at pH 6.8; type: physicochemical; details: buffer, read-out: Therm_solubility
Summary of the method: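 Thermodynamic solubility measured at pH 6.8 in a single experiment, reported in […].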

[3] = Metabolic stability in human liver microsomes; type: ADME, Microsome; details: read-out: Stabilty
[4] = Metabolic stability in rat liver microsomes; type: ADME, Microsome; details: read-out: Stabilty
[5] = target: Dual specificity protein kinase CLK2 (Homo sapiens) (UniProt P49760); experiment: Inhibition of wild-type human partial length CLK2 (D144 to R498 residues) expressed in bacterial expression system assessed as remaining activity at 1 uM by Kinomescan method relative to control
Summary of the method: (§1)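 KINOMEscan competition binding panel run with inhibitor at 1 μM; read-out is remaining kinase activity (percent of control).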

[6] = target: T1, Dual specificity tyrosine-phosphorylation-regulated kinase 1A; experiment: Binding affinity to biotinylated DYRK1A (unknown origin) expressed in Escherichia coli BL21 (DE3) assessed as dissociation constant measured up to 5 min by SPR method
[7] = target: Dual specificity tyrosine-phosphorylation-regulated kinase 1B (Homo sapiens) (UniProt Q9Y463); experiment: Inhibition of wild-type human full length DYRK1B (M1 to S629 residues) expressed in bacterial expression system assessed as remaining activity at 1 uM by Kinomescan method relative to control; summary of the method: as §1
[8] = target: Dual specificity protein kinase CLK3 (Homo sapiens) (UniProt P49761); experiment: Inhibition of wild-type human full length CLK3 (M1 to R490 residues) expressed in bacterial expression system assessed as remaining activity at 1 uM by Kinomescan method relative to control; summary of the method: as §1
[9] = target: Glycogen synthase kinase-3 beta (Homo sapiens) (UniProt P49841); experiment: Inhibition of wild-type human full length GSK3B (M1 to T433 residues) expressed in mammalian expression system assessed as remaining activity at 1 uM by Kinomescan method relative to control; summary of the method: as §1
[10] = target: Cyclin-dependent kinase 2 (Homo sapiens) (UniProt P24941); experiment: Inhibition of wild-type human full length CDK2 (M1 to L298 residues) expressed in bacterial expression system assessed as remaining activity at 1 uM by Kinomescan method relative to control; summary of the method: as §1
[11] = target: T2, Dual specificity tyrosine-phosphorylation-regulated kinase 2 (Homo sapiens) (UniProt Q92630); experiment: Inhibition of wild-type human full length DYRK2 (M1 to S528 residues) expressed in mammalian expression system assessed as remaining activity at 1 uM by Kinomescan method relative to control; summary of the method: as §1
T2 sequence (whole entry): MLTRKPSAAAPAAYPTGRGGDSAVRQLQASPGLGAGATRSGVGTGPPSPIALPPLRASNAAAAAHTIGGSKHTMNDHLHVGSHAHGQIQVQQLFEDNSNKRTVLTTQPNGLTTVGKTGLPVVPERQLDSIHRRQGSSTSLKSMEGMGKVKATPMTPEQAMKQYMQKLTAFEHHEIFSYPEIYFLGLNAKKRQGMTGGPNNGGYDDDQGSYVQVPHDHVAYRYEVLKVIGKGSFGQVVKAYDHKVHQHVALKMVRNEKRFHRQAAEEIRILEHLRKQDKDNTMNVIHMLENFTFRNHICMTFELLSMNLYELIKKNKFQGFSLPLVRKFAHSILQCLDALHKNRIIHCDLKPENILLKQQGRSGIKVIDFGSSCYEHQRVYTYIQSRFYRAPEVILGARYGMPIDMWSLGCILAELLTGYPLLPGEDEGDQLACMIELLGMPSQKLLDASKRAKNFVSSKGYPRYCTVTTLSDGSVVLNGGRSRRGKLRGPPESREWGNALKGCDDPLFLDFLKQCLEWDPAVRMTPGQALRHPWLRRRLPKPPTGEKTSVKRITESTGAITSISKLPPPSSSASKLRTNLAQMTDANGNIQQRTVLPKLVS

[12] = target: Dual specificity protein kinase CLK1 (Homo sapiens, UniProt P49759); experiment: Inhibition of wild-type human full length CLK1 (M1 to I484 residues) expressed in bacterial expression system assessed as remaining activity at 1 uM by Kinomescan method relative to control; summary of the method: as §1
Dual specificity protein kinase CLK1, sequence (P49759 whole entry, looked up, the tested form may be a part): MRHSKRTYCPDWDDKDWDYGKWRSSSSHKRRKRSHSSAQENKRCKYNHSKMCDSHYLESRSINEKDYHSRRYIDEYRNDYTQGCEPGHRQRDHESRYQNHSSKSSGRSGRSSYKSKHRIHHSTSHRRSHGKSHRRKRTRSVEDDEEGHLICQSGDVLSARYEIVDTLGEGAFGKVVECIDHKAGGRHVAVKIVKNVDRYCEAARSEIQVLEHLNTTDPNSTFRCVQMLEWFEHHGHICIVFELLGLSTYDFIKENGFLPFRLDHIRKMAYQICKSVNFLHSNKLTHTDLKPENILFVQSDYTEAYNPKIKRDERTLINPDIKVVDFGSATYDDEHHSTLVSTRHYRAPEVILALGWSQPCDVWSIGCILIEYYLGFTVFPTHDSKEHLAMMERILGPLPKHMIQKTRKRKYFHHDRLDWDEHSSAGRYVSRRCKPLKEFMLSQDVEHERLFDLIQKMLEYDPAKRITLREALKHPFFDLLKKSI

Dual specificity tyrosine-phosphorylation-regulated kinase 1B (Homo sapiens), sequence (Q9Y463 whole entry, looked up, the tested form may be a part): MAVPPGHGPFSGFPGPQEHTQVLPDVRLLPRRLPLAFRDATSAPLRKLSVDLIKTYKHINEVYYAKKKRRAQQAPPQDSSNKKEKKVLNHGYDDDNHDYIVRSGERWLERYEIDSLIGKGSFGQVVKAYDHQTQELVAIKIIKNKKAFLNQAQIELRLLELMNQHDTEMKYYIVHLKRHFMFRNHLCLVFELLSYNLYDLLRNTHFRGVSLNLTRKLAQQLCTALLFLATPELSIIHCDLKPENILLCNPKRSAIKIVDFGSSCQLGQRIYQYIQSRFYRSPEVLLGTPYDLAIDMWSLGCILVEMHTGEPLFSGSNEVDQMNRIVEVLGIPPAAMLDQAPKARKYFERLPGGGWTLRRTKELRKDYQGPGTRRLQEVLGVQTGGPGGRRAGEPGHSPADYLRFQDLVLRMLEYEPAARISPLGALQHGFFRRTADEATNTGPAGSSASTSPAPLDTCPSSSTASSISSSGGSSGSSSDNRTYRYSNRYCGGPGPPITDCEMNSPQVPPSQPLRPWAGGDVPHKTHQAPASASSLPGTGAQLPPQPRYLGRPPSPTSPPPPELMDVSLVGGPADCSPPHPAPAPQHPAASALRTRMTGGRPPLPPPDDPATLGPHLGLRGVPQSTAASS
Glycogen synthase kinase-3 beta (Homo sapiens), sequence (P49841 whole entry, looked up, the tested form may be a part): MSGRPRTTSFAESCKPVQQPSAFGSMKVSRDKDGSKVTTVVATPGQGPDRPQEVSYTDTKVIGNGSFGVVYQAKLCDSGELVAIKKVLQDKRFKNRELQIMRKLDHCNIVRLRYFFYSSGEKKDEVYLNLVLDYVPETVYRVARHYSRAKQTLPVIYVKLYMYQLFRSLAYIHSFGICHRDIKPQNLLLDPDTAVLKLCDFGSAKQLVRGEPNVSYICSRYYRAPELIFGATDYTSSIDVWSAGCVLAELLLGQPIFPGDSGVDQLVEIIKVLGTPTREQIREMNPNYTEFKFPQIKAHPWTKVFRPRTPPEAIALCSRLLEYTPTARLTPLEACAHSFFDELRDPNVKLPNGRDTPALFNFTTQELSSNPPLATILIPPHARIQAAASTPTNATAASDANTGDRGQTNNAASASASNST
Dual specificity protein kinase CLK3 (Homo sapiens), sequence (P49761 whole entry, looked up, the tested form may be a part): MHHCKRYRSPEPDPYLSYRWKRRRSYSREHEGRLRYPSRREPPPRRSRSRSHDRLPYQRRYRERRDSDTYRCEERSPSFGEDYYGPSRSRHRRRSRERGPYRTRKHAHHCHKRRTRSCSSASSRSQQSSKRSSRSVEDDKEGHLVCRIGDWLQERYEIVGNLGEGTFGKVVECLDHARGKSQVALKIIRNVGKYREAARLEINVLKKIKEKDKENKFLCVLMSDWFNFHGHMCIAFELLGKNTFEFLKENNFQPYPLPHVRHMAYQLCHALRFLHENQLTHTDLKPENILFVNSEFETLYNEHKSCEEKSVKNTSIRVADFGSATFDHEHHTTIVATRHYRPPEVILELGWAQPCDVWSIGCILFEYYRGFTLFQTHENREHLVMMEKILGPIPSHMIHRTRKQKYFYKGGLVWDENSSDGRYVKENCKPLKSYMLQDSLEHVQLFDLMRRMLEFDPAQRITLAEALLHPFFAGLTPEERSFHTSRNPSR
Dual specificity protein kinase CLK2 (Homo sapiens), sequence (P49760 whole entry, looked up, the tested form may be a part): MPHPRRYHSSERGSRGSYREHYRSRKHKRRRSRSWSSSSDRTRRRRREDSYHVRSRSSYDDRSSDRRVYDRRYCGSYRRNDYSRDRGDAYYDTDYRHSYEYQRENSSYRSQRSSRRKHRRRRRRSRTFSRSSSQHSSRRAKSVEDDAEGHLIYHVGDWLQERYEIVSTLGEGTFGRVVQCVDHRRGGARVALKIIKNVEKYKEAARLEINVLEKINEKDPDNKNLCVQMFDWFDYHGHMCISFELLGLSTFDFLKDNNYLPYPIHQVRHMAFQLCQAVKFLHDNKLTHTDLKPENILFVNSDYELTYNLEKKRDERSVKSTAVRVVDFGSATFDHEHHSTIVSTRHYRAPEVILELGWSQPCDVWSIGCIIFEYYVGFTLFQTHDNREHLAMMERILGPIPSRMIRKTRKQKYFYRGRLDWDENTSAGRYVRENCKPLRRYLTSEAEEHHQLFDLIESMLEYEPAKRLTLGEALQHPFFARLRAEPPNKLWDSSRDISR

CCCN(CCOC)c1nccc(-c2cnn3ncccc23)n1 showed an IC50 [1] of 316 nM.
CN(C)c1ncc(I)c(-c2cnn3ncccc23)n1 showed an IC50 [1] of 1620 nM.
COc1ccc2c(-c3ccnc(N(C)C)n3)cnn2n1 gave an IC50 [1] of 2630 nM.
Compound CC(C)N(c1nccc(-c2cnn3ncccc23)n1)C1CC1 has an IC50 [1] of 1200 nM.
For c1cnn2ncc(-c3ccnc(N4CC5(COC5)C4)n3)c2c1, the IC50 [1] was 513 nM.
For CN(CCC(F)(F)F)c1nccc(-c2cnn3ncccc23)n1, the IC50 [1] was 229 nM.
For Cc1cc(-c2cnn3ncccc23)nc(N(C)C)n1, the IC50 [1] was 11700 nM.
CC1CCN(c2nccc(-c3cnn4ncccc34)n2)C1 (single isomer, unassigned) [listing 1 of 2 here] showed a solubility thermodynamic [2] of 50 µg/mL (≈ 178 µM), a microsomal CLint [3] of 389 µL/min/mg and a microsomal CLint [4] of 184 µL/min/mg. It also gave an IC50 [1] of 148 nM.
With CN(C)c1nccc(-c2c[nH]c3ncccc23)n1 the microsomal CLint [3] was 154 µL/min/mg, the microsomal CLint [4] was 234 µL/min/mg and the IC50 [1] was 135 nM.
Compound CC(C)c1cc(-c2cnn3ncccc23)nc(N(C)C)n1 has an IC50 [1] of 19100 nM.
With CN(C)c1cccc(-c2cnn3ncccc23)n1 the IC50 [1] was 912 nM.
With CN(C)c1nccc(-c2ccc(=O)n(C)c2)n1 the IC50 [1] was 7940 nM.
Compound COc1cnc(N(C)C)nc1-c1cnn2ncccc12 has an IC50 [1] of 1170 nM.
With COc1cc(-c2cnn3ncccc23)nc(N(C)C)n1 the IC50 [1] was greater than 100000 nM.
CN(C)c1nccc(-c2c[nH]c3cnccc23)n1 gave an IC50 [1] of 1020 nM.
Work on CN(c1nccc(-c2cnn3ncccc23)n1)C1CC1 yielded an Activity [5] of 95%, a solubility thermodynamic [2] of 60 µg/mL (≈ 225 µM) and a microsomal CLint [3] of 71 µL/min/mg. For the same compound, the Kd [6] was 90.4 nM, the Activity [7] was 43% and the microsomal CLint [4] was 434 µL/min/mg. For the same compound, the Activity [8] was 96%, the IC50 [1] was 115 nM and the Activity [9] was 91%. For the same compound, the Activity [10] was 100%, the Activity [11] was 100% and the Activity [12] was 79%.
c1cnn2ncc(-c3ccnc(N4CCC5(CCOC5)C4)n3)c2c1 (configuration not stated) showed an IC50 [1] of 269 nM.
Work on CC1(C)CCN(c2nccc(-c3cnn4ncccc34)n2)C1 yielded an IC50 [1] of 427 nM.
For Cc1cnn2ncc(-c3ccnc(N(C)C)n3)c2c1, the Activity [5] was 13%, the solubility thermodynamic [2] was 10 µg/mL (≈ 39.3 µM) and the microsomal CLint [3] was 160 µL/min/mg. For the same compound, the Activity [7] was 1.6%, the microsomal CLint [4] was 164 µL/min/mg and the Activity [8] was 76%. The IC50 [1] was 115 nM, the Activity [9] was 100% and the Activity [10] was 89%. It also gave an Activity [11] of 25% and an Activity [12] of 15%.
Compound CN(C)c1nc(Cl)cc(-c2cnn3ncccc23)n1 has an IC50 [1] of 1350 nM.
With CN(CCCC(F)(F)F)c1nccc(-c2cnn3ncccc23)n1 the IC50 [1] was 100 nM.
NC1CCN(c2nccc(-c3cnn4ncccc34)n2)C1 (single isomer, unassigned) showed an Activity [5] of 51%, a solubility thermodynamic [2] of 4370 µg/mL (≈ 15500 µM) and a microsomal CLint [3] of 40 µL/min/mg. It also gave an Activity [7] of 10%, a microsomal CLint [4] of 66 µL/min/mg and an Activity [8] of 89%. It also gave an Activity [9] of 100%, an Activity [10] of 86% and an Activity [11] of 28%. For the same compound, the Activity [12] was 47%.
COc1ncc(-c2ccnc(N(C)C)n2)s1 showed an IC50 [1] of 3980 nM.
CN(c1ccccc1)c1nccc(-c2cnn3ncccc23)n1 showed a solubility thermodynamic [2] of 50 µg/mL (≈ 165 µM), a microsomal CLint [3] of 450 µL/min/mg and a microsomal CLint [4] of 340 µL/min/mg.
For CC1CCN(c2nccc(-c3cnn4ncccc34)n2)C1 (single isomer, unassigned) [listing 2 of 2 here], the Activity [5] was 15%, the Activity [7] was 9.1% and the Activity [8] was 73%. It also gave an Activity [9] of 100%, an Activity [10] of 95% and an Activity [11] of 25%. It also gave an Activity [12] of 16%.
In the case of CN(C)c1nccc(-c2cn(C)c3cnccc23)n1, the IC50 [1] is reported as 977 nM.
For FC1CCN(c2nccc(-c3cnn4ncccc34)n2)C1 (single isomer, unassigned), the Activity [5] was 62%, the solubility thermodynamic [2] was 40 µg/mL (≈ 141 µM) and the microsomal CLint [3] was 296 µL/min/mg. The Activity [7] was 34%, the microsomal CLint [4] was 130 µL/min/mg and the Activity [8] was 96%. It also gave an IC50 [1] of 66.1 nM, an Activity [9] of 98% and an Activity [10] of 95%. For the same compound, the Activity [11] was 39% and the Activity [12] was 48%.
For Cc1cnc(N(C)C)nc1-c1cnn2ncccc12, the IC50 [1] was 2820 nM.
With CC1CCCN1c1nccc(-c2cnn3ncccc23)n1 (configuration not stated) the Activity [5] was 61%, the solubility thermodynamic [2] was 10 µg/mL (≈ 35.7 µM) and the microsomal CLint [3] was 328 µL/min/mg. For the same compound, the Activity [7] was 81%, the microsomal CLint [4] was 929 µL/min/mg and the Activity [8] was 100%. It also gave an IC50 [1] of 110 nM, an Activity [9] of 92% and an Activity [10] of 100%. It also gave an Activity [11] of 66% and an Activity [12] of 71%.

From ChEMBL document CHEMBL4808225, “Discovery and Characterization of Selective and Ligand-Efficient DYRK Inhibitors” (J Med Chem, 2021)
